Compound activity from PubChem BioAssay.
An excerpt weighted towards active compounds, which were near 3.8% of everything screened.
MPTP block: inhibitors of mitochondrial permeability transition pore. isolated mouse mitochondria, Ca2+ swelling absorbance, 30 min. inhibition, % at 10 µM. hit rate 1.4% among 360,000. AID 602449;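 active = inhibition of 50% or more, scaled per plate between neutral and stimulator controls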;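 also: 0% = DMSO wells given calcium and 100% = 1 mM EGTA wells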
OX1R antag-1: OX1R (human) antagonism. O43613. OX1R-expressing cells, FRET antagonist read-out. inhibition, % at 6.6 µM. hit rate 1.8% among 330,000. AID 485270; in the data active = inhibition mostly above about 38%, no sharp cut-off; inactive = mostly below about 40%;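 also: 0% = agonist challenge alone and 100% = reference antagonist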
Target sequence (O43613 whole entry, looked up): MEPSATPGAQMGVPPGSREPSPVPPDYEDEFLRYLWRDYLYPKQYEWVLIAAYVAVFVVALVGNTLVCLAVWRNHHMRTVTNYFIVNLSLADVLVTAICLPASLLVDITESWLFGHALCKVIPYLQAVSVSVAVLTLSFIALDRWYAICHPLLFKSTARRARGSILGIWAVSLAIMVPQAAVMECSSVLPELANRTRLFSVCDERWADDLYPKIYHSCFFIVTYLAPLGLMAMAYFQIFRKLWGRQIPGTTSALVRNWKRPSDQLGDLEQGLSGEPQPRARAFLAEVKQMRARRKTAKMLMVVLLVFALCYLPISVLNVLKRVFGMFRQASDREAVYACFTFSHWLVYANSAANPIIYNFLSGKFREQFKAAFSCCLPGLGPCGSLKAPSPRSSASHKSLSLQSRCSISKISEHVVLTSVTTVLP
OX1R antag-2: human HCRTR1 antagonism. O43613. CHO/OX1R cells, Fluo-8 calcium fluorescence, orexin A. inhibition, % at 5 µM. hit rate 0.43% among 330,000. AID 434989;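 active = inhibition above its plate's threshold, mean inhibition of all tested compounds on the plate plus 3 SD, cut at about 37% in these data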;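 also: 0% = orexin A challenge wells and 100% = SB-334867-A antagonist wells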
GPR7 antagonist: antagonists of human GPR7 (neuropeptides B/W receptor 1) | AID 1861 | inhibition, % at 4.4 µM | hit rate 1.1% among 290,000 | GPR7-expressing cells, fluorescence antagonist assay; in the data active = inhibition above about 16%, passing the limit was not always enough;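 also: cells stimulated with the agonist NPW; 0% = agonist with vehicle and 100% = vehicle without agonist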
CHO parental Ca: counter-screen: ATP calcium response change in parental CHO cells. inhibition, % at 5.6 µM. hit rate 0.63% among 330,000. parental CHO-K1, ATP-induced calcium, Fluo-8 fluorescence;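 active = inhibition above that plate's mean sample inhibition plus 3 SD, cut at about 26% in these data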;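 also: 0% = ATP-challenged DMSO wells and 100% = DMSO wells without ATP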
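Material – parental CHO cells · Reagent – ATP stimulus · Compound – single nominal dose of 5.6 µM per compound · Detection – Fluo-8 fluorescence · Read-out basis – percent inhibition of calcium signal · Controls – ATP-challenged DMSO wells low, unchallenged DMSO wells high · Repeats – no replicates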
GPR7 antag conf: confirmation of human GPR7 antagonists; shares compounds with GPR7 antagonist; GPR7-expressing cells, calcium fluorescence antagonist mode; inhibition, % at 4.4 µM; hit rate 52% among 2,400; in the data active = inhibition above about 24%;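 also: stimulated with the GPR7 agonist NPW; 0% = agonist plus vehicle and 100% = vehicle alone without agonist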
MCHR1 antagonist: MCHR1 (human) antagonism in GPR7 counter-screen; MCHR1-expressing cells, fluorescence antagonist assay; inhibition, % at 4.4 µM; hit rate 62% among 2,400; shares compounds with GPR7 antagonist; in the data active = inhibition above about 22%;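 also: 0% = vehicle with agonist and 100% = vehicle without agonist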
* hit, by the source's call; x = no result shown.

SMILES	MPTP block	OX1R antag-1	OX1R antag-2	GPR7 antagonist	CHO parental Ca	GPR7 antag conf	MCHR1 antagonist
CCOc1ncccc1C(=O)Nc1ccc(OC)c(S(=O)(=O)N2CCCCC2)c1	0	13	-32	-2	-1	x	x
Cc1ccc(N2CC(C(=O)Nc3ccc(S(=O)(=O)Nc4ncccn4)cc3)CC2=O)cc1C (configuration not stated)	0	5	-3	0	5	x	x
O=C(CN1C(=O)S/C(=C/c2ccncc2)C1=O)N1CCOCC1	1	38	-4	-11	2	x	x
Cc1noc(C)c1COC(=O)c1ccc2c(c1)OCO2	0	6	-5	-10	1	x	x
CCOC(=O)CNC(=S)N(CCCN1CCCCC1)Cc1cccs1	0	4	-9	35*	-9	9	16
CC1CCc2cc(F)ccc2N1C(=O)c1cccnc1 (configuration not stated)	0	-1	-10	26*	-11	-5	1
C#CCOCCOCCOCCNc1nc(N2CCN(C(=O)[C@H](CCC(=O)O)n3cc(CN)nn3)CC2)nc(N2CCN(C(=O)[C@H](CCCN=C(N)N)n3cc(C(N)[C@@H](C)CC)nn3)CC2)n1 (some centres not stated)	0	-5	-18	x	-8	x	x
COc1ccc(CC(=O)N2CCN=C2SCc2cccc([N+](=O)[O-])c2)cc1	-1	27	-24	21*	-14	41*	58*
CCOc1ccc2nc(NC(=O)CSc3cn[nH]n3)sc2c1	-1	34	-2	22*	5	-4	6
O=C(Nc1ccnn1C1CCN(Cc2cc3ccccc3[nH]2)CC1)C1CCOC1 (configuration not stated)	-1	5	2	82*	3	53*	74*
Cc1nn(-c2ccc(Cl)nn2)c(=O)c2ccccc12	-4	3	-9	-5	4	x	x
N#C/C(=C/c1ccc(C(=O)O)cc1)C(=O)NCc1ccccc1	-2	10	-11	-8	-9	x	x
O=C(c1ccc2c(c1)OCO2)N(CC1CCCO1)C1(C(=O)NC2CCCC2)CCCCC1 (configuration not stated)	-5	10	-20	32*	-18	31*	17
Nc1c(C(=O)NCc2ccc3c(c2)OCO3)nnn1Cc1ccc(Br)cc1	3	-16	-4	24*	12	27*	21
COc1cc2nc(N(CCCN(C)C)C(=O)c3ccc(S(=O)(=O)N(C)C4CCCCC4)cc3)sc2cc1OC	3	9	-10	x	-1	x	x
CCCCCCCN1C(Nc2ccccc2)=NC[C@@H]1Cc1ccccc1	11	13	-28	50*	-22	48*	48*
O=C1C=C(/C=C/C2C=CC=CC2)C[C@@H](c2ccc(Cl)cc2)C1 (some centres not stated)	1	-4	-28	x	-32	x	x
CCN(C(=O)c1cc2c(s1)-c1ccccc1OC2)c1cc(OC)ccc1OC	-1	14	-8	31*	35*	50*	56*
O=C(CNC(=O)c1ccco1)NNC(=O)c1n[nH]c(=O)c2ccccc12	1	8	-10	x	-7	x	x
CNn1cnc2ccsc2c1=O	5	-2	-9	4	-24	x	x
Cc1ccc2c(c1)C(c1ccccc1)N(C(=O)c1c(F)cccc1Cl)CC(=O)N2 (configuration not stated)	-1	7	-35	15	-19	x	x
OC(CNCc1ccco1)COc1ccccc1 (configuration not stated)	-1	x	x	-6	x	x	x
CC(OC(=O)CCCNC(=O)c1ccc(Cl)cc1)C(=O)N(C)Cc1ccccc1 (configuration not stated)	1	30	-15	35*	-13	-2	5
CC(=O)Nc1ccc(S(=O)(=O)NCCC(=O)OC(C)C(=O)c2ccc(C)cc2)cc1 (configuration not stated)	2	35	-7	27*	18	20	45*
CCn1nnc(NC(=O)C(c2ccccc2)c2ccccc2)n1	-3	15	-19	20	-20	x	x
SMILES	MPTP block	OX1R antag-1	OX1R antag-2	GPR7 antagonist	CHO parental Ca	GPR7 antag conf	MCHR1 antagonist
O=C(CN1C(=O)C2C3C=CC(C3)C2C1=O)NC1CCCc2ccccc21 (configuration not stated)	2	7	-13	30*	-15	-1	6
CCC(=O)N(C(=O)CC)N1CCN(c2ccncc2S(=O)(=O)N2CCCCC2)CC1	0	14	-31	34*	-19	45*	30*
COc1cn(-c2ccccc2)nc1C(=O)Nc1ccc(C)cc1	1	28	-18	-2	-25	x	x
COc1ccccc1CNC(=O)CSc1nc(-c2ccccc2)cn1N	-1	73*	10	27*	-3	-10	8
CC(C)CC(=O)NC(=S)Nc1ccc(NC(=O)c2cccs2)cc1	4	13	-15	4	-6	x	x
CC(C)(C)NC(=S)Nc1ccc(Nc2ccccc2)cc1	8	12	-3	11	3	x	x
Cn1nc(C(C)(C)C)cc1NC(=O)C1(C)CCN1C(=O)C1(c2ccccc2)CC1 (configuration not stated)	0	x	x	x	x	x	x
CCc1ccc(OCc2cnc(Cl)s2)cc1	-1	18	11	-2	8	x	x
COC(=O)CN1C(c2ccccc2)=Nc2ccc(Cl)cc2C1c1ccccc1 (configuration not stated)	-2	24	-17	28*	-26	4	23*
CN1CCN(c2ccccc2NC(=O)c2cccc([N+](=O)[O-])c2)CC1	-3	27	-29	-12	-13	x	x
COc1ccc(NS(=O)(=O)c2cccc(C(=O)NC3CCC(O)CC3)c2)cc1 (configuration not stated)	-1	25	7	-14	-14	x	x
C=CCCC(=O)NC1CC(C)(C)Cc2c1cnn2-c1ccc(OC)cc1 (configuration not stated)	1	23	-30	26*	-19	1	-1
O=C(NC1CCCC1)C(c1ccc(F)cc1)N(Cc1ccccc1)C(=O)c1csnn1 (configuration not stated)	0	15	-37	23*	-18	32*	22*
CCNS(=O)(=O)c1ccc(NC(=O)c2ccc(Cn3cc(Br)cn3)o2)cc1	2	25	22	0	7	x	x
Cc1n[nH]c(C)c1CCCCOc1ccccc1F	2	-1	-6	10	13	x	x
CC(C)(C)NC(=O)c1oc2ccccc2c1COc1ccccc1	1	31	-20	26*	-25	21	35*
CC(CN1c2ccccc2Sc2ccccc21)N(C)C (configuration not stated)	3	22	-16	1	-12	x	x
COc1ccc(-c2nc(SCC(=O)NC3CCCCC3)n[nH]2)cc1	-1	x	x	23*	x	-22	35*
C=CCOc1c(Cl)cc(CNCCCN2CCOCC2)cc1OC	1	8	-4	-8	-2	x	x
Cc1ccc2c(c1)[C@@H]1CN(C)CC[C@@H]1N2S(=O)(=O)c1ccc([N+](=O)[O-])cc1	1	44*	-15	29*	9	-10	18
O=C1C2C3C=CC(C2C(=O)N1CCO)C1C(=O)N(CCO)C(=O)C31 (configuration not stated)	0	-8	1	-10	-1	x	x
CCOc1ccccc1NC(=O)C(NCC1(N2CCCCC2)CCCCC1)c1ccccc1 (configuration not stated)	-1	4	-34	28*	-26	25*	14
